{"source": "the M2OR odorant receptor database"}
{"system": "T1, O1440", "T1 sequence (whole entry)": "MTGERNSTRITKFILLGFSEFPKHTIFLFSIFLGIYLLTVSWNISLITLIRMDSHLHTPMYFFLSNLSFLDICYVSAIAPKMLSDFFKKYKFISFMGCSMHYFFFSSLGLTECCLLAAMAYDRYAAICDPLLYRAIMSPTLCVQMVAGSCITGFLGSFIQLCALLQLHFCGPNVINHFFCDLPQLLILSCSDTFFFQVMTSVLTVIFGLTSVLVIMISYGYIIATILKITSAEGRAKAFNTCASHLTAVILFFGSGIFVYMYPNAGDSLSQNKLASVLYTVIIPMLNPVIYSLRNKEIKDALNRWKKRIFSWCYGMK", "settings": "stereoisomer not certain", "method_in_brief": "(§1)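 Transient luciferase assays in mammalian cell lines were common, though methods varied by source. The values come from published papers and their supplementary material, with extra details from the original authors when needed. Responsive refers to a measured signal the original authors judged statistically different from baseline, and non-responsive (inactive) to the remainder.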"}
{"compound": "Cc1c([N+](=O)[O-])c(C)c([N+](=O)[O-])c(C(C)(C)C)c1[N+](=O)[O-]", "odorant receptor agonist call": "inactive"}
{"compound": "CC(=O)c1cc(C(C)(C)C)cc2c1CCC2(C)C", "odorant receptor agonist call": "inactive"}
{"compound": "CC(=O)c1cc2c(cc1C)C(C)(C)C(C)CC2(C)C", "note": "(stereo unspecified)", "odorant receptor agonist call": "active"}
{"system": "T2, O1440", "T2 sequence (whole entry)": "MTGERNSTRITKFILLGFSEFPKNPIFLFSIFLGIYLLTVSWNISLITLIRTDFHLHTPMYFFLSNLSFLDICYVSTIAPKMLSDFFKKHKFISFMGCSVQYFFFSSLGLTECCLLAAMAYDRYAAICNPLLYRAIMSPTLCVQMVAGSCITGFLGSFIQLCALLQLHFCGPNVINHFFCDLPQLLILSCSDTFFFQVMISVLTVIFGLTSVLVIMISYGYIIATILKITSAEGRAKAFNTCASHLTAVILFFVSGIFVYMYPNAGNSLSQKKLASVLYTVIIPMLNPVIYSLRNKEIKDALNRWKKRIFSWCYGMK", "settings": "stereoisomer not certain", "method_in_brief": "as §1"}
{"compound": "Cc1c([N+](=O)[O-])c(C)c([N+](=O)[O-])c(C(C)(C)C)c1[N+](=O)[O-]", "odorant receptor agonist call": "active"}
{"compound": "CC(=O)c1cc(C(C)(C)C)cc2c1CCC2(C)C", "odorant receptor agonist call": "inactive"}
{"compound": "CC(=O)c1cc2c(cc1C)C(C)(C)C(C)CC2(C)C", "note": "(stereo unspecified)", "odorant receptor agonist call": "active"}
